We go through four compounds from ChEMBL document CHEMBL1126893, “Synthesis and CLOGP correlation of imidooxy anticonvulsants” (J Med Chem, 1993).

In assay [1] the test system is Mus musculus. Briefly: Time of peak effect of toxicity of compound was measured by both MES and sc Met test in mice. The format is functional. In a few lines: (§1)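 Phase II quantification in mice after ip dosing. ED50 (scMet or MES) measured at the time of peak effect. TD50 (rotorod neurologic deficit) measured at the time of peak neurologic deficit. Medians and 95% confidence limits by the Litchfield-Wilcoxon method. Protective index = TD50/ED50. Time of peak effect determined in the MES or scMet test.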

In assay [2] the test system is Mus musculus. The assay can be described thus: Time of peak effect of activity of compound was measured by both MES and sc Met test in mice. The class given is functional. In a few lines: as §1
A further assay deals with Rattus norvegicus. Briefly: Effective dose was measured in rat by maximal electroshock method by ip administration. The class given is functional. A general note: In the maximal electroshock model the usual endpoint is tonic extension of the hind limbs.
Assay [3] has as its system Mus musculus. The assay can be described thus: Anticonvulsant activity was measured by maximal electroshock test on mice at 0.25 hr at the dose of 50 mg/kg; number of animals protected/number of animals tested, 0/4. The class given is functional.
The subject of assay [4] is Mus musculus. Briefly: Anticonvulsant activity was measured by subcutaneous pentylenetetrazole test on mice at 30 min at the dose of 100 mg/kg; number of animals protected/number of animals tested, 0/1. The format is functional.
The subject of assay [5] is Mus musculus. The assay can be described thus: Anticonvulsant activity was measured by maximal electroshock test on mice at 4 hr at the dose of 100 mg/kg; number of animals protected/number of animals tested, 0/3. The class given is functional.
Assay [6] has as its system Mus musculus. The assay can be described thus: Anticonvulsant activity was measured by maximal electroshock test on mice at 4 hr at the dose of 300 mg/kg; number of animals protected/number of animals tested, 0/1. The format is functional.
Assay [7] deals with Mus musculus. Briefly: Anticonvulsant activity was measured by maximal electroshock test on mice at 2 hr at the dose of 50 mg/kg; number of animals protected/number of animals tested, 2/4. The class given is functional.
For assay [8], the system named is Mus musculus. The assay can be described thus: Anticonvulsant activity was measured by rotarod toxicity test on mice at 30 min at the dose of 300 mg/kg; number of animals protected/number of animals tested, 4/4. The format is functional.
Assay [9] has as its system Mus musculus. The assay can be described thus: Anticonvulsant activity was measured by maximal electroshock test on mice at 30 min at the dose of 300 mg/kg; number of animals protected/number of animals tested, 1/1. The class given is functional.
Assay [10] concerns Mus musculus. Briefly: Anticonvulsant activity was measured by rotarod toxicity teston mice at 0.50 hr at the dose of 50 mg/kg; number of animals protected/number of animals tested, 0/4. The format is functional. For orientation: The rotarod test checks motor coordination on a turning rod.
For assay [11], the system named is Mus musculus. Briefly: Anticonvulsant activity was measured by maximal electroshock test on mice at 1 hr at the dose of 50 mg/kg; number of animals protected/number of animals tested, 1/4. The format is functional.
For assay [12], the system named is Mus musculus. Briefly: Anticonvulsant activity was measured by maximal electroshock test on mice at 050 hr at the dose of 50 mg/kg; number of animals protected/number of animals tested, 1/4. The format is functional.
Assay [13] relates to Mus musculus. Briefly: Anticonvulsant activity was measured by maximal electroshock test on mice at 30 min at the dose of 100 mg/kg; number of animals protected/number of animals tested, 2/3. The class given is functional.
Assay [14] has as its system Mus musculus. Briefly: Anticonvulsant activity was measured by rotarod toxicity test on mice at 2 hr at the dose of 50 mg/kg; number of animals protected/number of animals tested, 0/4. The format is functional.
Assay [15] concerns Mus musculus. The assay can be described thus: Anticonvulsant activity was measured by maximal electroshock test on mice at 4 hr at the dose of 50 mg/kg; number of animals protected/number of animals tested, 0/4. The format is functional.
Assay [16] deals with Mus musculus. Briefly: Anticonvulsant activity was measured by subcutaneous pentylenetetrazole test on mice at 4 h at the dose of 300 mg/kg; number of animals protected/number of animals tested, 0/1. The class given is functional.
Assay [17] deals with Mus musculus. Briefly: Anticonvulsant activity was measured by subcutaneous pentylenetetrazole test on mice at 4 hr at the dose of 100 mg/kg; number of animals protected/number of animals tested, 0/1. The class given is functional.
In assay [18] the test system is Mus musculus. Briefly: Anticonvulsant activity was measured by rotarod toxicity test on mice at 4 hr at the dose of 300 mg/kg; number of animals protected/number of animals tested, 0/2. The class given is functional.
Assay [19] deals with Mus musculus. Briefly: Anticonvulsant activity was measured by rotarod toxicity test on mice at 4 hr at the dose of 50 mg/kg; number of animals protected/number of animals tested, 0/4. The format is functional.
The subject of assay [20] is Mus musculus. The assay can be described thus: Anticonvulsant activity was measured by rotarod toxicity test on mice at 1 hr at the dose of 50 mg/kg; number of animals protected/number of animals tested, 0/4. The class given is functional.
Assay [21] relates to Mus musculus. The assay can be described thus: Anticonvulsant activity was measured by subcutaneous pentylenetetrazole test on mice at 30 min at the dose of 300 mg/kg; number of animals protected/number of animals tested, 1/1. The format is functional.
In assay [22] the test system is Mus musculus. The assay can be described thus: Anticonvulsant activity was measured by rotarod toxicity test on mice at 4 hr at the dose of 100 mg/kg; number of animals protected/number of animals tested, 0/4. The format is functional.
Assay [23] has as its system Mus musculus. The assay can be described thus: Anticonvulsant activity was measured by rotarod toxicity test on mice at 30 min at the dose of 100 mg/kg; number of animals protected/number of animals tested, 0/8. The format is functional.
The test system of assay [24] is Mus musculus. Briefly: Anticonvulsant activity was measured by rotarod toxicity teston mice at 0.25 hr at the dose of 50 mg/kg; number of animals protected/number of animals tested, 0/4. The class given is functional.
The species named for assay [25] is Mus musculus. The assay can be described thus: animal or person.
Assay [26] deals with Mus musculus. Briefly: Anticonvulsant activity was measured by subcutaneous pentylenetetrazole test on mice at 30 min at the dose of 300 mg/kg; number of animals protected/number of animals tested, 0/1. The class given is functional.
Assay [27] concerns Mus musculus. The assay can be described thus: Anticonvulsant activity was measured by maximal electroshock test on mice at 050 hr at the dose of 50 mg/kg; number of animals protected/number of animals tested, 0/4. The class given is functional.
For assay [28], the system named is Mus musculus. Briefly: Anticonvulsant activity was measured by maximal electroshock test on mice at 1 hr at the dose of 50 mg/kg; number of animals protected/number of animals tested, 0/4. The format is functional.
Assay [29] relates to Mus musculus. The assay can be described thus: Anticonvulsant activity was measured by maximal electroshock test on mice at 2 hr at the dose of 50 mg/kg; number of animals protected/number of animals tested, 1/4. The class given is functional.
Assay [30] has as its system Mus musculus. Briefly: Anticonvulsant activity was measured by maximal electroshock test on mice at 30 min at the dose of 100 mg/kg; number of animals protected/number of animals tested, 0/3. The format is functional.

Molecules are shown by their SMILES.

As a reminder, the ED50 is the dose at which the effect has come halfway, by size or by number of responders. Lower therefore signals an effect at a small dose.

As for `CCC1(C)CC(=O)NC1=O` (stereo not given) [ETHOSUXIMIDE], the TPE in the assay on Mus musculus [1] was found to be 0.5; with Mus musculus [2], 0.5 toxicity. In addition, the 50% effective dose (ED50) with Rattus norvegicus is over 1000 mg/kg.

For the compound `O=C1CC2(CCCC2)C(=O)N1OCc1ccccc1F`, the Ratio in the assay on Mus musculus [3] is given as 0; in the assay on Mus musculus [4], 0; with Mus musculus [5], 0; in the assay on Mus musculus [6], 0; with Mus musculus [7] it was 2; in the assay with Mus musculus [8] it was 4. In addition, the Ratio in the assay with Mus musculus [9] was found to be 1; with Mus musculus [10], 0; in the assay with Mus musculus [11], 1; with Mus musculus [12], 1; with Mus musculus [13] it was 2; in the assay with Mus musculus [14], 0. The Ratio in the assay on Mus musculus [15], in the assay on Mus musculus [16], in the assay with Mus musculus [17], in the assay with Mus musculus [18], with Mus musculus [19] and with Mus musculus [20] was 0 throughout. The Ratio in the assay with Mus musculus [21] was 1; with Mus musculus [22] it was 0; in the assay with Mus musculus [23] it was 0; in the assay on Mus musculus [24] it was 0.

For the compound `CCCC(CCC)C(=O)O` [VALPROIC ACID], the TPE with Mus musculus [1] turned out to be 0.25; in the assay on Mus musculus [2], 0.25 toxicity. Besides, the 50% effect level in the assay listed under Mus musculus [25] (ED50) was put at a dose of 149 mg/kg.

As to `O=C1CC2(CCCC2)C(=O)N1OCc1ccccc1Cl`, the Ratio in the assay on Mus musculus [3] is recorded as 0; in the assay on Mus musculus [4] it was 0; in the assay on Mus musculus [5], 0; with Mus musculus [6] it was 0; in the assay with Mus musculus [8], 4; in the assay on Mus musculus [26] it was 0. Also, the Ratio is 0 in the assay with Mus musculus [27]; 0 in the assay with Mus musculus [28]; 1 in the assay with Mus musculus [9]; 1 with Mus musculus [29]; 0 with Mus musculus [10]; 0 in the assay on Mus musculus [30]. Besides, the Ratio with Mus musculus [14], in the assay on Mus musculus [15], in the assay with Mus musculus [16], in the assay with Mus musculus [17], with Mus musculus [18] and with Mus musculus [19] was 0 in each case. Moreover, the Ratio in the assay on Mus musculus [20], in the assay on Mus musculus [22], in the assay on Mus musculus [23] and with Mus musculus [24] was 0 throughout.
